Assay results as given in paper PMC12415690 (RSC Advances, 2025).
≈ marks a conversion by molar mass, not a printed value. Like-named read-outs stand apart in the source and are kept apart here.

How the values were obtained:
[1] = test system: Mycobacterium tuberculosis; details: cited from earlier work
M.tb H37Rv = details: cited from earlier work
S. aureus (ATCC 23235) = test: Antibacterial zone of inhibition; assay type: cell-based; details: Staphylococcus aureus, ATCC23235, read-out: Zone of inhibition in mm, S. aureus (ATCC 23235)
Outline: (§1)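 Sterilised nutrient agar, […], was seeded with 18–24 h bacterial subcultures, mixed and poured into Petri dishes. Once the agar set, 6 mm wells were cut with a sterile cork borer and filled with test compound dissolved in DMSO at 100 μg mL−1. Plates were incubated at 37 °C for 24–48 h, and inhibition zones around each well were measured in mm. Ciprofloxacin was the reference standard.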

B. subtilis (ATCC 6051) = test: Antibacterial zone of inhibition; assay type: cell-based, Bacillus subtilis; details: 100 μg mL^−1; for zone of inhibition at 100 µg/mL: Bacillus subtilis, ATCC6051, read-out: Zone of inhibition in mm, B. subtilis (ATCC 6051), Gram positive; for Zone of inhibition in mm, B. subtilis (ATCC 6051): Gram positive
Outline: as §1

[2] = test system: P. aeruginosa (ATCC 27853); test: Antibacterial zone of inhibition; assay type: cell-based; details: Pseudomonas aeruginosa, ATCC27853, read-out: Zone of inhibition in mm, P. aeruginosa (ATCC 27853)
Outline: as §1

E. coli (ATCC 25922) = test: Antibacterial zone of inhibition; assay type: cell-based; details: Escherichia coli, ATCC25922, read-out: Zone of inhibition in mm, E. coli (ATCC 25922)
Outline: as §1

[3] = test system: M. tuberculosis H37Rv strain (ATCC 27294); test: Antitubercular activity, microplate Alamar Blue assay; assay type: cell-based; details: Mycobacterium tuberculosis, ATCC27294|H37RV, read-out: MIC μM
[4] = test system: dormant M. tuberculosis H37Ra; details: cited from earlier work

SMILES | MIC ([1]; thiazole-thiadiazole hybrids) [µM] | MIC ([1]; (E)-2-(2-allylidenehydrazinyl)thiazole derivatives) [µg/mL] | MIC (M.tb H37Rv; M.tb H37Rv) [µM] | zone of inhibition at 100 µg/mL (S. aureus (ATCC 23235)) [mm] | zone of inhibition at 100 µg/mL (B. subtilis (ATCC 6051)) [mm] | Zone of inhibition in mm, B. subtilis (ATCC 6051) (B. subtilis (ATCC 6051)) [mm] | Cytotoxicity in VERO cells (VERO cell lines) | zone of inhibition at 100 µg/mL [2] [mm] | zone of inhibition at 100 µg/mL (E. coli (ATCC 25922)) [mm] | MIC [3] [µM] | MIC (M.tb H37Rv; H37Rv strain) [µg/mL] | inhibition against dormant M. tuberculosis H37Ra [4] [%]
Cc1csc(C(C)(O)c2nnc(Nc3cccc(Br)n3)s2)n1 (stereo not drawn) [1-(5-((6-bromopyridin-2-yl)amino)-1,3,4-thiadiazol-2-yl)-1-(4-methylthiazol-2-yl)ethanol] | 1 | – | – | – | – | – | – | – | – | – | – | –
O=[N+]([O-])c1ccc(-c2csc(N/N=C/C=C(\Cl)c3ccc(Cl)cc3)n2)cc1 [2-((E)-2-((Z)-3-chloro-3-(4-chlorophenyl)allylidene)hydrazinyl)-4-(4-nitrophenyl)thiazole] | – | 6.5 | – | – | – | – | – | – | – | – | – | –
CCOC(=O)c1sc(N/N=C/c2ccccc2O)nc1C [(E)-ethyl 2-(2-(2-hydroxybenzylidene)hydrazinyl-4-methylthiazole-5-carboxylate] | – | – | 25 | – | – | – | – | – | – | – | – | –
CCOC(=O)c1sc(N/N=C(\C)c2ccccn2)nc1C [(E)-ethyl 4-methyl-(2-(1-(pyridin-2-yl)ethylidene)hydrazinyl)thiazole-5-carboxylate] | – | – | 12.5 | – | – | – | – | – | – | – | – | –
CCOC(=O)c1sc(N/N=C/c2c(-c3ccc(OC)cc3)nc3ncccn23)nc1C [Compound K2, Ethyl(E)-2-(2-((2-(4-methoxyphenyl)imidazo[1,2-a]pyrimidin-3-yl)methylene)hydrazineyl)-4-methylthiazole-5-carboxylate] | – | – | – | 15 | 15 to 20 | 15 | non-toxic profiles | 18 | 18 | 3.66 (≈ 1.6 µg/mL) | – | –
CCOC(=O)c1sc(N/N=C/c2c(-c3ccc(F)cc3)nc3ncccn23)nc1C [Compound K3, Ethyl(E)-2-(2-((2-(4-fluorophenyl)imidazo[1,2-a]pyrimidin-3-yl)methylene)hydrazineyl)-4-methylthiazole-5-carboxylate] | – | – | – | 17 | 13 | – | non-toxic profiles | 11 | 20 | 3.77 (≈ 1.6 µg/mL) | – | –
CCOC(=O)c1sc(N/N=C/c2c(-c3ccc(Br)cc3)nc3ncccn23)nc1C [Compound K5, Ethyl(E)-2-(2-((2-(4-bromophenyl)imidazo[1,2-a]pyrimidin-3-yl)methylene)hydrazineyl)-4-methylthiazole-5-carboxylate] | – | – | – | 11 | 13 | – | – | 13 | 14 | 12.9 (≈ 6.27 µg/mL) | – | –
CCOC(=O)c1sc(N/N=C/c2c(-c3ccc(C#N)cc3)nc3ncccn23)nc1C [Compound K6, Ethyl(E)-2-(2-((2-(4-cyanophenyl)imidazo[1,2-a]pyrimidin-3-yl)methylene)hydrazineyl)-4-methylthiazole-5-carboxylate] | – | – | – | 17 | 14 | – | – | 15 | 10 | 29 (≈ 12.5 µg/mL) | – | –
CCOC(=O)c1cnc(N/N=C/c2c(-c3ccccc3)nc3ncccn23)s1 [Compound K14, Ethyl(E)-2-(2-((2-phenylimidazo[1,2-a]pyrimidin-3-yl)methylene)hydrazineyl)thiazole-5-carboxylate] | – | – | – | 15 | 14 | – | – | 15 | 12 | 31.9 (≈ 12.5 µg/mL) | – | –
CC(=O)c1sc(N/N=C/c2c(-c3ccc(C)cc3)nc3ncccn23)nc1C [Compound K15, (E)-1-(4-methyl-2-(2-((2-(p-tolyl)imidazo[1,2-a]pyrimidin-3-yl)methylene)hydrazineyl)thiazol-5-yl)ethan-1-one] | – | – | – | 12 | 13 | – | – | 14 | 15 | 32 (≈ 12.5 µg/mL) | – | –
CC(=O)c1sc(N/N=C/c2c(-c3ccc(Cl)cc3)nc3ncccn23)nc1C [Compound K18, (E)-1-(2-(2-((2-(4-chlorophenyl)imidazo[1,2-a]pyrimidin-3-yl)methylene)hydrazineyl)-4-methylthiazol-5-yl)ethan-1-one] | – | – | – | 18 | 15 to 20 | 15 | – | 12 | 15 | 30.5 (≈ 12.5 µg/mL) | – | –
CC(=O)c1sc(N/N=C/c2c(-c3ccc(C#N)cc3)nc3ncccn23)nc1C [Compound K20, (E)-4-(3-((2-(5-acetyl-4-methylthiazol-2-yl)hydrazineylidene)methyl)imidazo[1,2-a]pyrimidin-2-yl)benzonitrile] | – | – | – | 17 | 15 to 20 | 15 | – | 12 | 14 | 15.6 (≈ 6.25 µg/mL) | – | –
CCOC(=O)/C=C1/SC(N/N=C/c2c(-c3ccc(C)cc3)nc3ncccn23)=NC1=O [Compound K22, Ethyl(E)-2-(4-oxo-2-(2-((E)-(2-(p-tolyl)imidazo[1,2-a]pyrimidin-3-yl)methylene) hydrazineyl)thiazol-5(4H)-ylidene)acetate] | – | – | – | 15 | 15 to 20 | 15 | – | 13 | 24 | 28.8 (≈ 12.5 µg/mL) | – | –
CCOC(=O)/C=C1/SC(N/N=C/c2c(-c3ccc(Cl)cc3)nc3ncccn23)=NC1=O [Compound K25, Ethyl(E)-2-(2-(2-((E)-(2-(4-chlorophenyl)imidazo[1,2-a]pyrimidin-3-yl)methylene) hydrazineyl)-4-oxothiazol-5(4H)-ylidene)acetate] | – | – | – | 21 | 15 to 20 | 20 | – | 20 | 21 | 55 (≈ 25 µg/mL) | – | –
CCOC(=O)c1nc(-c2ccc(C#N)cc2)sc1C1CCCCC1 [ethyl 2-(4-cyanophenyl)-5-cyclohexylthiazole-4-carboxylate] | – | – | – | – | – | – | – | – | – | – | 2.1 | 91
